Results taken from ChEMBL document CHEMBL1772997 (J Med Chem, 2011).
pEC50, pKi: −log10 of the molar value. Active and inactive are the calls of the source. The rule behind the calls is not given here.

Legend:
[1] = molecular target: T1, Melatonin receptor type 1A (Homo sapiens, UniProt P48039); assay: Displacement of [125I]-2-iodomelatonin from human MT1 receptor expressed on CHO cells by microscintillation counting; format: cell-based
Homo sapiens = organism: Homo sapiens; assay: Selectivity ratio, ratio of Ki for human MT1 receptor over Ki for human MT2 receptor
[2] = molecular target: T2, Melatonin receptor type 1B (Homo sapiens, UniProt P49286); assay: Displacement of [125I]-2-iodomelatonin from human MT2 receptor expressed on CHO cells microscintillation counting; format: cell-based
T2 sequence (P49286 whole entry): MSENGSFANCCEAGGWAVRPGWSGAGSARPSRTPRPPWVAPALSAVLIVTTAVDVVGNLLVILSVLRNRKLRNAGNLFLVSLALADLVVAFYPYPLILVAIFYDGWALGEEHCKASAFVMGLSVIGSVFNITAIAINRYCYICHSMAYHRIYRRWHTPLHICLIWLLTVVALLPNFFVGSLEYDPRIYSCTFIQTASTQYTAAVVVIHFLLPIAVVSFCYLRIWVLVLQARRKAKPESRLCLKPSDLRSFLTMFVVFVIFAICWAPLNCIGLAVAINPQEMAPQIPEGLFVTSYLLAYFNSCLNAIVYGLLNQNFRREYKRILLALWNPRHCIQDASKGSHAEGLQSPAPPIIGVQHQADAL

[3] = molecular target: T3, Melatonin receptor type 1B (Homo sapiens) (UniProt P49286); assay: Agonist activity at human MT2 receptor expressed in CHO cells assessed as inhibition of forskolin-induced cAMP accumulation after 30 mins by EnVision Multilabel Plate Readers relative to control; format: functional, cell-based
T3 sequence (whole entry): T2 sequence (P49286 whole entry)
Outline: (§1)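 Stable CHO line expressing human MT2, suspended in modified HBSS with 5 mM HEPES pH 7.4, 0.1% BSA, 100 μM IBMX and 100 μM Ro20-1724; 6 × 10⁴ cells/well. Compound added, then forskolin (final 2 μM), 30 min at room temperature; AlphaScreen cAMP read after 12 h in dark.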

[4] = molecular target: T1, Melatonin receptor type 1A; assay: Agonist activity at human MT1 receptor expressed in CHO cells assessed as inhibition of forskolin-induced cAMP accumulation after 30 mins by EnVision Multilabel Plate Readers; format: functional, cell-based
Mus musculus [5] = assay: Chronobiotic activity in ICR mouse assessed as reentrainment for 8 hrs advance of dark phase at 3 mg/kg, ip administered 1 hr before dark period once daily for 3 days by running-wheel activity assay; format: functional, organism-based; set-up: dose 3 mg/kg
Outline: (§2)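 Male ICR mice (6 weeks old), housed individually with running wheels under 12/12 light/dark, habituated at least 2 weeks; dark phase then advanced 8 h and kept 14 days. Dosed ip once daily 1 h before dark from shift day, suspended in 0.5% methylcellulose saline, 10 mL/kg. Days to reentrainment: onset advanced >7 h for ≥3 consecutive days, else scored 14 days.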

Mus musculus [6] = assay: Chronobiotic activity in ICR mouse assessed as reentrainment for 8 hrs advance of dark phase at 30 mg/kg, ip administered 1 hr before dark period once daily for 3 days by running-wheel activity assay; format: functional, organism-based; set-up: dose 30 mg/kg; outline: as §2
[7] = molecular target: T3, Melatonin receptor type 1B (Homo sapiens); assay: Ratio of compound Ki to melatonin Ki for human MT2 receptor expressed on CHO cells by radioligand displacement assay; format: cell-based
Outline: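 Membranes from CHO cells stably expressing human MT1 or MT2, in 50 mM Tris-HCl pH 7.7. Incubated with 2-[¹²⁵I]iodomelatonin, 40 pM for MT1 or 80 pM for MT2, 150 min at 25 °C. […] IC50 by three-parameter fit, Ki by Cheng–Prusoff using Kd 33.9 pM for MT1 and 72.6 pM for MT2.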

[8] = molecular target: T2, Melatonin receptor type 1B; assay: Agonist activity at human MT2 receptor expressed in CHO cells assessed as inhibition of forskolin-induced cAMP accumulation after 30 mins by EnVision Multilabel Plate Readers; format: functional, cell-based
[9] = molecular target: T3, Melatonin receptor type 1B (Homo sapiens); assay: Partial agonist activity at human MT2 receptor expressed in CHO cells assessed as inhibition of forskolin-induced cAMP accumulation after 30 mins by EnVision Multilabel Plate Readers relative to control; format: functional, cell-based; outline: as §1

T1 sequence (P48039 whole entry): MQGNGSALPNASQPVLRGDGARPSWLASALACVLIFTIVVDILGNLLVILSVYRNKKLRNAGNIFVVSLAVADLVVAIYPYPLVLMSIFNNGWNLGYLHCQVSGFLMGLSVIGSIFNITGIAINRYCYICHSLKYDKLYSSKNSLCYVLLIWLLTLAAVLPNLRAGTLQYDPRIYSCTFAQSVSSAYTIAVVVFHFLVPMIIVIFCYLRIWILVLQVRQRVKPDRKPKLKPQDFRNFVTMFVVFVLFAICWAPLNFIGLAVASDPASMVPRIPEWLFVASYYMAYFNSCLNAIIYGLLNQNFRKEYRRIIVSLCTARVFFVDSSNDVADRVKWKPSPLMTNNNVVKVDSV

Compound	pKi [1]	Ratio Ki (Homo sapiens)	pKi [2]	Emax [3] [%]	pEC50 [4]	Ratio Ki [7]	pEC50 [8]	Emax [9] [%]	Activity (Mus musculus [5])	Activity (Mus musculus [6])
CCNC(=O)NCCC1=C(C(C)C)Cc2ccc3c(c21)CCO3	8.96	13	10.08							
CC(=O)NCCC1=C(Cc2ccccc2)Cc2ccc3c(c21)CCO3	8.57	316	11.07	61.7	9.29					
CC(=O)NCCC1=C(c2csc3ccccc23)Cc2ccc3c(c21)CCO3	8.89	220	11.22							
COc1ccccc1C1=C(CCNC(C)=O)c2c(ccc3c2CCO3)C1	8.96	53	10.70							
CC(=O)NCCC1=C(Cc2ccsc2)Cc2ccc3c(c21)CCO3	9.06	132	11.17							
CC(C)C1=C(CCNC(=O)C2CC2)c2c(ccc3c2CCO3)C1	9.96	3.2	10.46							
CC(=O)NCCC1=C(c2ccc(C(C)(C)C)cc2)Cc2ccc3c(c21)CCO3	8.85	1.8	9.11							
CC(=O)NCCC1=C(CC2CCCCC2)Cc2ccc3c(c21)CCO3	8.04	799	10.92	99	8.35	18	8.88		Active	Active
COc1ccc(C2=C(CCNC(C)=O)c3c(ccc4c3CCO4)C2)cc1	8.52	81	10.43							
CC(=O)NCCC1=C(c2ccccc2OC(C)C)Cc2ccc3c(c21)CCO3	< 7.00	> 292	9.47							
CC(=O)NCCC1=C(c2cccc(C(C)C)c2)Cc2ccc3c(c21)CCO3	7.89	1200	10.96		8.52	19		72.8		

The next compounds have a higher pKi [1] than those just listed; values first:

pKi [1]	Ratio Ki (Homo sapiens)	pKi [2]	Emax [3] [%]	pEC50 [4]	Ratio Ki [7]	pEC50 [8]	Emax [9] [%]	Compound	Activity (Mus musculus [5])	Activity (Mus musculus [6])
10.24	6.3	11.05						COc1cccc(C2=C(CCNC(C)=O)c3c(ccc4c3CCO4)C2)c1		
10.62	1.3	10.74						CC(=O)NCCC1=C(C(C)C)Cc2ccc3c(c21)CCO3		
10.16	2.1	10.47						CC(=O)NCCC1=C(c2cccnc2)Cc2ccc3c(c21)CCO3		
10.89	1.3	10.96						CCC(=O)NCCC1=C(C(C)C)Cc2ccc3c(c21)CCO3		
11.19	0.68	11.02						CC(=O)NCCC1=C(c2ccoc2)Cc2ccc3c(c21)CCO3		
10.35	2.1	10.66			10			CC(=O)NCCC1=CCc2ccc3c(c21)CCO3		
11.06	0.61	10.85						CC(=O)NCCC1=C(Br)Cc2ccc3c(c21)CCO3		
10.49	3.1	11.00						CC(C)C1=C(CCNC(=O)C(F)(F)F)c2c(ccc3c2CCO3)C1		
